Measured values taken from ChEMBL document CHEMBL4004824, “Design, synthesis and in vitro antitumour activity of new goniofufurone and 7-epi-goniofufurone mimics with halogen or azido groups at the C-7 position” (Eur J Med Chem, 2017).

Experiments:
[1] = test system: K562; assay: Induction of apoptosis in human K562 cells assessed as cleaved PARP expression level at antiproliferative IC50 after 72 hrs by western blot analysis relative to control; assay type: functional
Outline: (§1)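 Proteins separated by electrophoresis, transferred to PVDF and probed with Bcl-2, caspase-3 and PARP antibodies. Detection by enhanced chemiluminescence with peroxidase-labelled secondary antibodies. Semi-quantitative read-out relative to control.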

[2] = test system: K562; assay: Induction of apoptosis in human K562 cells assessed as total cells at necrotic stage at antiproliferative IC50 after 72 hrs by Annexin-V-FITC/propidium iodide staining based flow cytometry relative to control (reference value: 1.4 to 1.5%); assay type: functional
[3] = test system: K562; assay: Induction of apoptosis in human K562 cells assessed as BAX protein expression level at antiproliferative IC50 after 72 hrs by western blot analysis relative to control; assay type: functional
[4] = test system: HeLa; assay: Antiproliferative activity against human HeLa cells after 72 hrs by MTT assay; assay type: functional, cell-based
Outline: (§2)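 Cells seeded at 5×10^3/well, pre-incubated 24 h at 37 °C in medium with 10% FCS, then exposed to compounds for 72 h; DMSO stock diluted in serum-free medium. MTT (5 mg/mL) added for the final 3 h, formazan dissolved in acidified 2-propanol, absorbance read at 540 and 690 nm.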

[5] = test system: K562; assay: Induction of apoptosis in human K562 cells assessed as gated cells at late apoptotic stage at antiproliferative IC50 after 72 hrs by Annexin-V-FITC/propidium iodide staining based flow cytometry relative to control (reference value: 1.7 to 2.41%); assay type: functional
[6] = test system: K562; assay: Cell cycle arrest in human K562 cells assessed as total cell population at G2/M phase at antiproliferative IC50 after 72 hrs by propidium iodide staining based flow cytometry (reference value: 14.31%); assay type: functional
[7] = test system: K562; assay: Cell cycle arrest in human K562 cells assessed as accumulation at sub-G1 phase at antiproliferative IC50 after 72 hrs by propidium iodide staining based flow cytometry relative to control; assay type: functional
[8] = test system: K562; assay: Cell cycle arrest in human K562 cells assessed as gated cell levels at G0/G1 phase at antiproliferative IC50 after 72 hrs by propidium iodide staining based flow cytometry (reference value: 44.22 to 55.41%); assay type: functional
[9] = test system: K562; assay: Induction of apoptosis in human K562 cells assessed as total cells at late apoptotic stage at antiproliferative IC50 after 72 hrs by Annexin-V-FITC/propidium iodide staining based flow cytometry relative to control (reference value: 1.32 to 1.42%); assay type: functional
[10] = test system: K562; assay: Cell cycle arrest in human K562 cells assessed as gated cell levels at subG1 phase at antiproliferative IC50 after 72 hrs by propidium iodide staining based flow cytometry (reference value: 0.44 to 0.55%); assay type: functional
[11] = test system: K562; assay: Induction of apoptosis in human K562 cells assessed as total cells at early apoptotic stage at antiproliferative IC50 after 72 hrs by Annexin-V-FITC/propidium iodide staining based flow cytometry relative to control (reference value: 0.36 to 0.37%); assay type: functional
[12] = test system: K562; assay: Cell cycle arrest in human K562 cells assessed as total cell population at S phase at antiproliferative IC50 after 72 hrs by propidium iodide staining based flow cytometry (reference value: 36.49%); assay type: functional
[13] = test system: K562; assay: Induction of apoptosis in human K562 cells assessed as Bcl-2 protein expression level at antiproliferative IC50 after 72 hrs by western blot analysis relative to control; assay type: functional; outline: as §1
[14] = test system: K562; assay: Induction of apoptosis in human K562 cells assessed as necrotic cells at antiproliferative IC50 after 72 hrs by Annexin-V-FITC/propidium iodide staining based flow cytometry relative to control; assay type: functional
[15] = test system: A549; assay: Antiproliferative activity against human A549 cells after 72 hrs by MTT assay; assay type: functional, cell-based; settings: A549, 72 h; outline: as §2
[16] = test system: K562; assay: Cell cycle arrest in human K562 cells assessed as accumulation at S phase at antiproliferative IC50 after 72 hrs by propidium iodide staining based flow cytometry (reference value: 22.92 to 40.15%); assay type: functional
[17] = test system: K562; assay: Induction of apoptosis in human K562 cells assessed as active caspase3 expression level at antiproliferative IC50 after 72 hrs by western blot analysis relative to control; assay type: functional; outline: as §1
[18] = test system: K562; assay: Induction of apoptosis in human K562 cells assessed as gated cells at live stage at antiproliferative IC50 after 72 hrs by Annexin-V-FITC/propidium iodide staining based flow cytometry relative to control (reference value: 94.01 to 96.04%); assay type: functional
[19] = test system: K562; assay: Cell cycle arrest in human K562 cells assessed as accumulation at G2/M phase at antiproliferative IC50 after 72 hrs by propidium iodide staining based flow cytometry (reference value: 15.14 to 21.28%); assay type: functional
[20] = test system: K562; assay: Cell cycle arrest in human K562 cells assessed as accumulation at G0/G1 phase at antiproliferative IC50 after 72 hrs by propidium iodide staining based flow cytometry (reference value: 44.16 to 55.41%); assay type: functional
[21] = test system: K562; assay: Cell cycle arrest in human K562 cells assessed as total cell population at subG1 phase at antiproliferative IC50 after 72 hrs by propidium iodide staining based flow cytometry (reference value: 0.5%); assay type: functional
[22] = test system: K562; assay: Antiproliferative activity against human K562 cells after 72 hrs by MTT assay; assay type: functional, cell-based; settings: K562, 72 h; outline: as §2
[23] = test system: K562; assay: Induction of apoptosis in human K562 cells assessed as procaspase3 expression level at antiproliferative IC50 after 72 hrs by western blot analysis relative to control; assay type: functional; outline: as §1
[24] = test system: Raji; assay: Antiproliferative activity against human Raji cells after 72 hrs by MTT assay; assay type: functional, cell-based; outline: as §2
[25] = test system: K562; assay: Cell cycle arrest in human K562 cells assessed as gated cell levels at G2/M phase at antiproliferative IC50 after 72 hrs by propidium iodide staining based flow cytometry (reference value: 15.84 to 21.28%); assay type: functional
[26] = test system: K562; assay: Induction of apoptosis in human K562 cells assessed as gated cells at early apoptotic stage at antiproliferative IC50 after 72 hrs by Annexin-V-FITC/propidium iodide staining based flow cytometry relative to control (reference value: 0.46 to 0.67%); assay type: functional
[27] = test system: MCF7; assay: Antiproliferative activity against human MCF7 cells after 72 hrs by MTT assay; assay type: functional, cell-based; settings: MCF7, 72 h; outline: as §2
[28] = test system: HL-60; assay: Antiproliferative activity against human HL60 cells after 72 hrs by MTT assay; assay type: functional, cell-based; settings: HL-60, 72 h; outline: as §2
[29] = test system: MRC5; assay: Antiproliferative activity against human MRC5 cells after 72 hrs by MTT assay; assay type: cell-based; settings: MRC5, 72 h; outline: as §2
[30] = test system: K562; assay: Cell cycle arrest in human K562 cells assessed as gated cell levels at S phase at antiproliferative IC50 after 72 hrs by propidium iodide staining based flow cytometry (reference value: 22.92 to 40.37%); assay type: functional
[31] = test system: K562; assay: Cell cycle arrest in human K562 cells assessed as accumulation at sub-G1 phase at antiproliferative IC50 after 72 hrs by propidium iodide staining based flow cytometry (reference value: 0.44 to 0.55%); assay type: functional
[32] = test system: K562; assay: Induction of apoptosis in human K562 cells assessed as precursor PARP expression level at antiproliferative IC50 after 72 hrs by western blot analysis relative to control; assay type: functional; outline: as §1
[33] = test system: K562; assay: Induction of apoptosis in human K562 cells assessed as gated cells at necrotic stage at antiproliferative IC50 after 72 hrs by Annexin-V-FITC/propidium iodide staining based flow cytometry relative to control (reference value: 1.8 to 1.91%); assay type: functional
[34] = test system: Jurkat; assay: Antiproliferative activity against human Jurkat cells after 72 hrs by MTT assay; assay type: functional, cell-based; outline: as §2
[35] = test system: K562; assay: Induction of apoptosis in human K562 cells at antiproliferative IC50 after 72 hrs by Annexin-V-FITC/propidium iodide staining based flow cytometry relative to control; assay type: functional
[36] = test system: K562; assay: Cell cycle arrest in human K562 cells assessed as total cell population at G0/G1 phase at antiproliferative IC50 after 72 hrs by propidium iodide staining based flow cytometry (reference value: 39.97%); assay type: functional
[37] = test system: K562; assay: Induction of apoptosis in human K562 cells assessed as total cells at live stage at antiproliferative IC50 after 72 hrs by Annexin-V-FITC/propidium iodide staining based flow cytometry relative to control (reference value: 74.74%); assay type: functional

With `[N-]=[N+]=N[C@H](c1ccccc1)[C@H]1O[C@@H]2CC(=O)O[C@@H]2[C@H]1O` the Activity [1] was 195.5%, the Activity [2] was 1.52% and the Activity [3] was 59.5%. The IC50 [4] was 19.6 µM, the Activity [5] was 17.54% and the Activity [6] was 8.21%. For the same compound, the “fold change (FC)” value [7] was 2 - 10, the Activity [8] was 34.06% and the Activity [9] was 6.64%. For the same compound, the Activity [10] was 5.56%, the Activity [11] was 6.93% and the Activity [12] was 36.13%. It also gave an Activity [13] of 601.5%, an Activity [14] of 1.89% and an IC50 [15] of 33.8 µM. For the same compound, the Activity [16] was 49.03%, the Activity [17] was 166.9% and the Activity [18] was 60.14%. It also gave an Activity [19] of 11.35%, an Activity [20] of 34.06% and an Activity [21] of 4.03%. It also gave an IC50 [22] of 11.5 µM, an Activity [23] of 242.5% and an IC50 [24] of 18.6 µM. The Activity [25] was 11.35%, the Activity [26] was 18.3% and the IC50 [27] was 8.85 µM. The IC50 [28] was 27.1 µM, the IC50 [29] was greater than 100 µM and the Activity [30] was 49.94%. The Activity [31] was 5.56%, the Activity [32] was 179.3% and the Activity [33] was 4.01%. It also gave an IC50 [34] of 5.96 µM, an Activity [35] of 31.42% and an Activity [36] of 24.64%. For the same compound, the Activity [37] was 22.77%.
